Measured values published in ChEMBL document CHEMBL6087468, “TKK130 is a 3-Hydroxy-Propanamidine (HPA) with Potent Antimalarial In Vivo Activity and a High Barrier to Resistance” (J Med Chem, 2025).
Active and inactive are the calls of the source. The rule behind the calls is not given here.

What was measured:
[1] = Unbound drug concentration in plasma (unknown origin) at 25 ng/ml measured after 24 hrs by standard equilibrium dialysis assay; type: ADME, cell-free
Procedure, shortened: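 Standard equilibrium dialysis (6 kDa regenerated cellulose membrane): donor plasma spiked at 25 ng/mL, acceptor 0.9% saline, 24 h at 37 °C. Acetonitrile precipitation of plasma, methanol added to acceptor; LC–MS/MS with calibration curves in each medium; fraction bound corrected for volume shift; triplicate; itraconazole reference.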

[2] = AUC (0 to t) in mouse infected with Plasmodium berghei at 3 mg/kg, po; type: ADME, organism-based; conditions: in vivo
Procedure, shortened: (§1)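 Single oral dose to P. berghei-infected mice, 2 mice per dose group. Blood sampled at 1, 4 and 24 h post-dose as dried blood spots, plus a blank "0 h" reading. Spots diluted 1:5 (3, 10 mg/kg) or 1:10 (30 mg/kg), then quantified by LC–MS/MS against a whole-blood calibration of 1.56–800 ng/mL with QCs at three levels.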

[3] = tested on: Plasmodium berghei; experiment: In vivo antiplasmodial activity against Plasmodium berghei infected mouse model assessed as curation rate at 50 mg/kg, po treated 4 times measured at 96 hrs post infection by fluorescence-activated cell sorting (FACS) analysis; type: functional
[4] = tested on: Plasmodium falciparum; experiment: Induction of resistance development in Plasmodium falciparum Dd2 Pol delta at 2 x 10^9 initial inoculum per flask at 9 nM measured on day 4 by single-step selection assay; type: functional, organism-based
[5] = Cmax in mouse infected with Plasmodium berghei at 10 mg/kg, po; type: ADME, organism-based; conditions: in vivo; procedure, shortened: as §1
[6] = Tmax in mouse infected with Plasmodium berghei at 3 mg/kg, po; type: ADME, organism-based; conditions: in vivo
Procedure, shortened: (§2)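 Infected mice (n = 2 per dose) given a single oral dose of 3, 10 or 30 mg/kg; blood sampled as dried blood spots at 1, 4 and 24 h post-dose, diluted before LC–MS analysis against whole-blood dried-spot calibration (1.56–800 ng/mL) with QCs; tmax from concentration–time profiles.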

[7] = tested on: Plasmodium falciparum; experiment: (§3) Antimalarial activity against chloroquine, sulfadoxine, and pyrimethamine-resistant Plasmodium falciparum Dd2 infected in erythrocyte assessed as reduction in number of viable parasites at 10 times IC50 concentration treated for 24 hrs followed by allowed to recover in drug-free medium for 28 days by HRP2-ELISA analysis; type: functional, organism-based
[8] = tested on: Plasmodium berghei; experiment: In vivo antiplasmodial activity against Plasmodium berghei infected mouse model assessed as parasitemia suppression in blood at 50 mg/kg, po treated 4 times measured at 96 hrs post infection by fluorescence-activated cell sorting (FACS) analysis; type: functional
[9] = Plasma stability at 37 °C measured as remaining drug at 48 hrs sampled in triplicate (concentration 25 ng/mL 2 (TKK130)); type: ADME, cell-free; conditions: human, at 25 ng/mL, read-out: Stability
Procedure, shortened: (§4)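 Fresh EDTA human plasma warmed to 37 °C, spiked to 25 ng/mL (0.5% methanol final), split into three fractions, shaken at 37 °C. Samples at 0, 2, 4, 6, 24, 48 h precipitated with ice-cold acetonitrile containing internal standard; LC–MS/MS. Recovery = analyte/IS area ratio relative to 0 h; triplicate.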

[10] = tested on: Plasmodium falciparum; experiment: as §3, with “72” for “24”; type: functional, organism-based
[11] = tested on: Plasmodium falciparum; experiment: Induction of resistance development in Plasmodium falciparum Dd2 Pol delta at 2 x 10^7 initial inoculum per flask by single-step selection assay; type: functional, organism-based
[12] = tested on: Plasmodium berghei; experiment: In vivo antiplasmodial activity against Plasmodium berghei infected mouse model assessed as mean survival time at 50 mg/kg, po treated 4 times measured at 96 hrs post infection by fluorescence-activated cell sorting (FACS) analysis (reference value: 4 days); type: functional
[13] = Cmax in mouse infected with Plasmodium berghei at 3 mg/kg, po; type: ADME, organism-based; conditions: in vivo; procedure, shortened: as §1
[14] = tested on: Plasmodium falciparum; experiment: Antimalarial activity against multidrug-resistant Plasmodium falciparum Dd2 harboring pfcrt, pfmdr1, pfdhfr, pfdhps mutated loci assessed as inhibition of parasite growth incubated for 48 hrs by [3H]hypoxanthine incorporation assay; type: functional, organism-based
[15] = Plasma protein binding in plasma (unknown origin) at 25 ng/ml measured after 24 hrs by dilution method; type: ADME, cell-free
Procedure, shortened: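 Equilibrium dialysis with donor plasma diluted 1:10 or 1:20 in 0.9% saline, spiked at 25 ng/mL, against 0.9% saline acceptor for 24 h at 37 °C. Concentrations by LC–MS/MS against diluted-plasma calibration curves; unbound fraction (acceptor/donor) back-calculated to undiluted plasma; triplicate; itraconazole reference.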

[16] = tested on: Plasmodium berghei; experiment: In vivo antiplasmodial activity against Plasmodium berghei infected mouse model assessed as parasitemia suppression in blood at 10 mg/kg, po treated 4 times measured at 96 hrs post infection by fluorescence-activated cell sorting (FACS) analysis; type: functional
[17] = Tmax in mouse infected with Plasmodium berghei at 30 mg/kg, po; type: ADME, organism-based; conditions: in vivo; procedure, shortened: as §2
[18] = tested on: Hemozoin; experiment: Inhibition of beta-hematin formation assessed as formation of bis-pyridyl heme complex incubated for 4 to 5 hrs by Nonidet-40 based plate reader assay
[19] = biological target: Voltage-gated inwardly rectifying potassium channel KCNH2 (Homo sapiens, UniProt Q12809); experiment: Inhibition of hERG by fluorescence polarization assay; type: toxicity
Voltage-gated inwardly rectifying potassium channel KCNH2, sequence (Q12809 whole entry): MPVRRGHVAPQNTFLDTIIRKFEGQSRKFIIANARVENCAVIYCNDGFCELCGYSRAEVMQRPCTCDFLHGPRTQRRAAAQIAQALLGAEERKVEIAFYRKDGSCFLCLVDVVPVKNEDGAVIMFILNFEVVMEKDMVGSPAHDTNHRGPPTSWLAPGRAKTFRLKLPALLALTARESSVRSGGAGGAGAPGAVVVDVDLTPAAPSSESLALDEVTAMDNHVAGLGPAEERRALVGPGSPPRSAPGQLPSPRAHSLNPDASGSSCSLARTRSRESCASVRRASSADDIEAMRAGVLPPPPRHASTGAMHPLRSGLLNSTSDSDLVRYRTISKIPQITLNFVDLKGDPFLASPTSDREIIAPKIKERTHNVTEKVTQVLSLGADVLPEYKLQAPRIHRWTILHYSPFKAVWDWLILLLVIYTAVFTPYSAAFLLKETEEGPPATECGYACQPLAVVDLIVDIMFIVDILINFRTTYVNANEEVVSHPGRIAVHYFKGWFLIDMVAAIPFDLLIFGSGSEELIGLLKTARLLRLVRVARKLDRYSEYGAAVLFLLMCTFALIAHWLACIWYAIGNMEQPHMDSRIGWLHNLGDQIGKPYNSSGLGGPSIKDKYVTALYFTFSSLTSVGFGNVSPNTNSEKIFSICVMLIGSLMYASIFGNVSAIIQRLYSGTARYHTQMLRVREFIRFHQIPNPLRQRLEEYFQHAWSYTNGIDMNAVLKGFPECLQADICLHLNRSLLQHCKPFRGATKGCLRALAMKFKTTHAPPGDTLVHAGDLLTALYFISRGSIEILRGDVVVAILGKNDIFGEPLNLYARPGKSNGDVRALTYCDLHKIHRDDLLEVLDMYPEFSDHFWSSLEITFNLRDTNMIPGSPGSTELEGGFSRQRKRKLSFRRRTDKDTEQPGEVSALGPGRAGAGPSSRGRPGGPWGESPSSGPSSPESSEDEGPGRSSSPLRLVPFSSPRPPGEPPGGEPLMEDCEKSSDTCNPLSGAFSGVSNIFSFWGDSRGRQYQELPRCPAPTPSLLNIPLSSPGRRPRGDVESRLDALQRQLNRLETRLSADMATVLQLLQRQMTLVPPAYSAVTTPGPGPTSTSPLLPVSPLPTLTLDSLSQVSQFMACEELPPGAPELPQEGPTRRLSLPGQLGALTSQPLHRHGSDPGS

[20] = tested on: Plasmodium berghei; experiment: In vivo antiplasmodial activity against Plasmodium berghei infected mouse model assessed as curation rate at 10 mg/kg, po treated 4 times measured at 96 hrs post infection by fluorescence-activated cell sorting (FACS) analysis; type: functional
[21] = tested on: Plasmodium berghei; experiment: In vivo antiplasmodial activity against Plasmodium berghei infected mouse model assessed as parasitemia suppression in blood at 30 mg/kg, po treated 4 times measured at 96 hrs post infection by fluorescence-activated cell sorting (FACS) analysis; type: functional
[22] = tested on: Plasmodium berghei; experiment: In vivo antiplasmodial activity against Plasmodium berghei infected mouse model assessed as mean survival time at 30 mg/kg, po treated 4 times measured at 96 hrs post infection by fluorescence-activated cell sorting (FACS) analysis (reference value: 4 days); type: functional
[23] = Plasma stability at 37 °C measured as remaining drug at 24 hrs sampled in triplicate (concentration 25 ng/mL 2 (TKK130)); type: ADME, cell-free; conditions: human, at 25 ng/mL, read-out: Stability; procedure, shortened: as §4
[24] = tested on: Plasmodium falciparum; experiment: Antimalarial activity against chloroquine-sensitive Plasmodium falciparum 3D7 infected in erythrocytes measured after 3 days by HRP2-ELISA analysis; type: functional, organism-based; conditions: 3D7, Erythrocyte, 72 h
[25] = Microsomal binding in human liver microsomes assessed as unbound fraction […] by Equilibrium dialysis; type: ADME, Microsome
Procedure, shortened: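 Equilibrium dialysis across 6 kDa regenerated cellulose membrane: donor 1 μM analyte in 0.5 mg/mL pooled HLMs in 0.1 M potassium phosphate buffer, acceptor 0.9% saline, 24 h at 37 °C. Donor diluted 1:20 in 4% BSA, acetonitrile precipitation, LC–MS/MS against matrix calibration curves; fraction bound from volume-corrected equation, unbound = 1 − bound; triplicate.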

[26] = tested on: Plasmodium berghei; experiment: In vivo antiplasmodial activity against Plasmodium berghei infected mouse model assessed as curation rate at 30 mg/kg, po treated 4 times measured at 96 hrs post infection by fluorescence-activated cell sorting (FACS) analysis; type: functional
[27] = tested on: Plasmodium falciparum; experiment: as §3, with “120” for “24”; type: functional, organism-based
[28] = tested on: Plasmodium berghei; experiment: In vivo antiplasmodial activity against Plasmodium berghei infected mouse model assessed as curation rate at 3 mg/kg, po treated 4 times measured at 96 hrs post infection by fluorescence-activated cell sorting (FACS) analysis; type: functional
[29] = tested on: Plasmodium falciparum; experiment: Induction of resistance development in Plasmodium falciparum Dd2 Pol delta at 2 x 10^7 initial inoculum per flask measured on day 16 by single-step selection assay; type: functional, organism-based

Cl.N=C(CC(O)c1cc2c(F)cc(F)cc2c2cc(C(F)(F)F)ccc12)Nc1ccc(F)cc1 (centres undefined)
Cp(f) [1]: 0.2% | AUC(0-t) [2]: 3770 ng·h/mL | Activity [3]: 100% | Activity [4]: Active; No Subsequent Parasite Growth Observed | Cmax [5]: 599 ng/mL | Tmax [6]: 4 h | Activity [7]: Active; Compound Exhibited Fast-Acting Than Dihydroartemisinin | Activity [8]: 99.8% | remaining at 48 h, 25 ng/mL [9]: 59.4% | Activity [10]: Active | Activity [11]: Active; No Resistant Parasites Generated | MSD [12]: 30 days | Cmax [13]: 216 ng/mL | IC50 [14]: 172 nM | fraction unbound at 24 h, 25 ng/ml [15]: 0.004 | Activity [16]: 99.9% | Tmax [17]: 4 h | IC50 [18]: 9.4 µM | IC50 [19]: 300 nM | Activity [20]: 33% | Activity [21]: 99.8% | MSD [22]: 30 days | remaining at 24 h, 25 ng/mL [23]: 76.4% | IC50 [24]: 2 nM | Activity [25]: 2.6% | Activity [26]: 100% | Activity [27]: Active | Activity [28]: 0% | Activity [29]: inactive
